For 4 molecules, inhibition results are on record in PubChem BioAssay AID2516 (University of Pittsburgh Molecular Library Screening Center, 2010).

The list shows a part of the results. Active and inactive are the calls of the source.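 Rule for the calls: active = at least 50% inhibition in the glucose-6-phosphate dehydrogenase coupled counterscreen; inconclusive = no clear call, values can overlap the other calls; inactive = inhibition below 50%.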

The experiment has as its system glucose-6-phosphate dehydrogenase [Leuconostoc mesenteroides]. Nature of the experiment: coupling enzyme G6PDH activity blockers – biochemical, DPI cherry-picked compounds, single concentration, counter-screen for TbHK1 inhibitor project, confirmation (AID 2516). As to conditions: purified G6PDH, NADH absorbance, 1 h; at 10 µM; active compounds read high. In outline:
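System: purified G6PDH enzyme. Amount: enzyme 0.006 mU/µL final. Also added: substrates G6P at 0.2 mM and NAD+ at 0.6 mM, final. Compound dosing: single point, test compound at 10 µM final. Incubation: enzyme reaction for 1 h at room temperature. Technique: absorbance after 50 mM EDTA stop.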
A general note: Counterscreens check selectivity or assay interference.
Turning to `COC(=O)C1CCN(CC(N)=O)CC1`, the inhibition is -9.01% (inactive).

In the case of `O=C(CN1C(=O)C2C3C=CC(C3)C2C1=O)NCCc1ccccc1Cl` (centres undefined), the inhibition is -2.31% (inactive).

Take `CC1(C)CC(=O)C=C(NCCCNC2CCCCC2)C1`: the inhibition was 2.59% (inactive).

As for `COc1cccc(/C=N/Nc2ncc(C(F)(F)F)cc2Cl)c1O`, the inhibition was -9.42% (inactive).

One may read the inhibition as the change of the read-out against control, counted positive when it falls.
